Series [1] can be described thus: Partition coefficient, log P of the compound by HPLC analysis. The settings on record: octanol/water. Format: physicochemical. A digest of the protocol: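 Partition coefficient measured by HPLC following OECD guidelines for the testing of chemicals.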
Series [2] in a line: Dissociation constant, pKa of the compound. The format is physicochemical.
The subject of series [3] is Staphylococcus aureus. The experiment in a line: Antibacterial activity against Staphylococcus aureus ATCC 29213 after 20 to 22 hrs by CLSI broth macro-dilution method. Format: functional.
A short description of series [4]: Hemolytic activity against rabbit erythrocytes after 60 mins by spectrophotometric analysis. Format: ADME, cell-based, Oryctolagus cuniculus, Erythrocyte.
Series [5] has as its system Staphylococcus aureus. The experiment in a line: Antibacterial activity against methicillin-resistant Staphylococcus aureus clinical isolate DM21455 after 20 to 22 hrs by CLSI broth macro-dilution method. Format: functional.
Series [6] is described as follows: Selectivity ratio of HC50 for rabbit erythrocyte to MIC99 for methicillin-resistant Staphylococcus aureus clinical isolate DM21455. Format: functional.
A short description of series [7]: Selectivity ratio of HC50 for rabbit erythrocyte to MIC99 for Staphylococcus aureus ATCC 29213. The format is functional.
Series [8] concerns Staphylococcus aureus. Put plainly: Antibacterial activity against methicillin-resistant Staphylococcus aureus DM21595 assessed as log reduction in CFU at 0.5 X MIC to 4 X MIC after 8 hrs by surface-spread plate method relative to control. The format is functional, organism-based.
The test system of series [9] is Staphylococcus aureus. Put plainly: Antibacterial activity against methicillin-resistant Staphylococcus aureus ATCC […] after 20 to 22 hrs by CLSI broth macro-dilution method. The format is functional.
The subject of series [10] is Staphylococcus aureus. Put plainly: Antibacterial activity against methicillin-resistant Staphylococcus aureus ATCC 700699 assessed as log reduction in CFU at 0.5 X MIC to 4 X MIC after 8 hrs by surface-spread plate method relative to control relative to control. Format: functional, organism-based.
The subject of series [11] is Staphylococcus aureus. Put plainly: Antibacterial activity against methicillin-resistant Staphylococcus aureus DM42412 assessed as log reduction in CFU at 0.5 X MIC to 4 X MIC after 8 hrs by surface-spread plate method relative to control. Format: functional, organism-based.
For series [12], the system named is Staphylococcus aureus. The experiment in a line: Antibacterial activity against methicillin-resistant Staphylococcus aureus DM09808R assessed as log reduction in CFU at 0.5 X MIC to 4 X MIC after 8 hrs by surface-spread plate method relative to control. Format: functional, organism-based.
Series [13] deals with Staphylococcus aureus. The experiment in a line: Antibacterial activity against methicillin-resistant Staphylococcus aureus DR42412 obtained from sputum isolate after 20 to 22 hrs by CLSI broth macro-dilution method. The format is functional.
Series [14] concerns Staphylococcus aureus. Put plainly: Antibacterial activity against methicillin-resistant Staphylococcus aureus DM21595 obtained from wound isolate after 20 to 22 hrs by CLSI broth macro-dilution method. The format is functional.
In series [15] the test system is Staphylococcus aureus. The experiment in a line: Antibacterial activity against methicillin-resistant Staphylococcus aureus DM09808R obtained from eye isolate after 20 to 22 hrs by CLSI broth macro-dilution method. The format is functional.
Series [16] concerns Staphylococcus aureus. The experiment in a line: Antibacterial activity against methicillin-resistant Staphylococcus aureus DM21455 assessed as log reduction in CFU at 0.5 X MIC to 4 X MIC after 8 hrs by surface-spread plate method relative to control. The format is functional, organism-based.
The test system of series [17] is Staphylococcus aureus. The experiment in a line: Antimicrobial activity against in Staphylococcus aureus assessed as disruption of bacterial membrane at 10 uM by fluorescence microscopy. Format: functional, organism-based. A digest of the protocol: (§1)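 S. aureus DM4001 treated with 10 μM agent and incubated with the membrane-impermeant nucleic-acid dye SYTOX Green. Permeabilization was read as increased fluorescence intensity and confirmed by fluorescence microscopy counting green-stained cells.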

The test system of series [18] is Staphylococcus aureus. The experiment in a line: Antimicrobial activity against Staphylococcus aureus assessed as disruption of bacterial membrane at 10 uM by SYTOX green uptake assay. Format: functional, organism-based. A digest of the protocol: as §1
For series [19], the system named is Staphylococcus aureus. Put plainly: Antibacterial activity against methicillin-resistant Staphylococcus aureus DM42412 assessed as log reduction in CFU at 0.5 X MIC to 4 X MIC after 24 hrs by surface-spread plate method relative to control. Format: functional.
Series [20] relates to Staphylococcus aureus. Put plainly: Antibacterial activity against methicillin-resistant Staphylococcus aureus DM09808R assessed as log reduction in CFU at 0.5 X MIC to 4 X MIC after 24 hrs by surface-spread plate method relative to control. Format: functional.
For series [21], the system named is Staphylococcus aureus. Put plainly: Antibacterial activity against methicillin-resistant Staphylococcus aureus DM21595 assessed as log reduction in CFU at 0.5 X MIC to 4 X MIC after 24 hrs by surface-spread plate method relative to control. The format is functional.
Series [22] in a line: Toxicity against New Zealand White rabbit corneal epithelium assessed as effect on wound closure at 50 ug/ml by Slit lamp photography relative to control. Format: tissue-based, Oryctolagus cuniculus, Cornea. As to conditions: in vivo. A digest of the protocol: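 A 5 mm corneal epithelial abrasion was made with a sterile trephine and the epithelium removed with a mini blade. Eyes were treated with saline, vancomycin 50 μg/mL, or agent 50 μg/mL. Wound closure was tracked over time from fluorescein-stained photographs of defect size.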

Series [23] concerns Staphylococcus aureus. The experiment in a line: Antibacterial activity against methicillin-resistant Staphylococcus aureus ATCC 700699 assessed as log reduction in CFU at 0.5 X MIC to 4 X MIC after 24 hrs by surface-spread plate method relative to control. The format is functional.
Series [24] deals with Staphylococcus aureus. Put plainly: Antibacterial activity against methicillin-resistant Staphylococcus aureus DM21455 assessed as log reduction in CFU at 0.5 X MIC to 4 X MIC after 24 hrs by surface-spread plate method relative to control. The format is functional.
In series [25] the test system is Klebsiella pneumoniae. The experiment in a line: Antibacterial activity against Klebsiella pneumoniae ATCC 10031 after 20 to 22 hrs by CLSI broth macro-dilution method. Format: functional.
Series [26] deals with Pseudomonas aeruginosa. Put plainly: Antibacterial activity against Pseudomonas aeruginosa ATCC 27853 after 20 to 22 hrs by CLSI broth macro-dilution method. The format is functional.

The text below walks through data of ChEMBL document CHEMBL2331269, “Design and synthesis of amphiphilic xanthone-based, membrane-targeting antimicrobials with improved membrane selectivity” (J Med Chem, 2013).

Converted amounts (≈) assume the structure as drawn. The source made the active and inactive calls. The rule behind the calls is not given here.

Turning to `COc1c(OCCCCN2CCOCC2)cc2oc3cc(OCCCCN4CCOCC4)c(CC=C(C)C)c(O)c3c(=O)c2c1CC=C(C)C`, the logP – broadly, a log measure of how a compound divides between an organic and an aqueous phase – in series [1] (read-out: logP) amounted to 5.42. In [2], the pKa (commonly the negative logarithm of the acid dissociation constant) amounted to 8.36. Also, the MIC99 in [3] and in [5] was greater than 200 µg/mL each time. For the same compound, in series [4], the HC50 (in general, the concentration giving 50% haemolysis) at 1 h is greater than 200 µM.
Regarding `CCN(CC)CCCOc1cc2oc3cc(OCCCN(CC)CC)c(OC)c(CC=C(C)C)c3c(=O)c2c(O)c1CC=C(C)C`, the Selectivity ratio in series [6] turned out to be 41.7; in series [7] it was 20.9. In addition, the logP in series [1] (read-out: logP) was determined as 6.27. The compound also registered a pKa in series [2] of 11. Also, the MIC99 – broadly, an inhibitory concentration at the 99% level, which refers to growth in some studies and to a panel of isolates in others – came out at 0.78 µg/mL (≈ 1.22 µM) in series [3] and 0.39 µg/mL (≈ 0.612 µM) in series [5]. In series [4], the concentration for 50% haemolysis (HC50) at 1 h worked out at 16.3 µM.
As for `CCN(CC)CCCCCOc1cc2oc3cc(OCCCCCN(CC)CC)c(OC)c(CC=C(C)C)c3c(=O)c2c(O)c1CC=C(C)C`, the Selectivity ratio was 18 in [6] and 9 in series [7]. Also, in series [1] (read-out: logP), the logP was 7.55. In addition, the pKa in series [2] was 11. Besides, the MIC99 was determined as 1.56 µg/mL (≈ 2.25 µM) in series [3] and 0.78 µg/mL (≈ 1.13 µM) in series [5]. Moreover, in series [4], the HC50 at 1 h is 14 µM.
In the case of `CCCCCCCCCC(=O)N[C@@H](Cc1c[nH]c2ccccc12)C(=O)N[C@H](CC(N)=O)C(=O)N[C@@H](CC(=O)O)C(=O)N[C@@H]1C(=O)NCC(=O)N[C@@H](CCCN)C(=O)N[C@@H](CC(=O)O)C(=O)N[C@H](C)C(=O)N[C@@H](CC(=O)O)C(=O)NCC(=O)N[C@H](CO)C(=O)N[C@@H]([C@H](C)CC(=O)O)C(=O)N[C@@H](CC(=O)c2ccccc2N)C(=O)O[C@@H]1C`, the outcome in series [8], in series [10], in series [11], in series [12] and in series [16] was inactive. Also, the MIC (in general, the lowest concentration found to suppress growth) was determined as 0.78 µg/mL (≈ 0.481 µM) in series [9], 0.195 µg/mL (≈ 0.12 µM) in series [13], 0.78 µg/mL (≈ 0.481 µM) in [14] and 0.195 µg/mL (≈ 0.12 µM) in [15]. In addition, the MIC99 in series [5] amounted to 0.78 µg/mL (≈ 0.481 µM).
Regarding `COc1c(OCCCCBr)cc2oc3cc(OCCCCBr)c(CC=C(C)C)c(O)c3c(=O)c2c1CC=C(C)C`, the result in [17] and in series [18] was inactive. For the same compound, the MIC99 in [3] and in [5] was greater than 200 µg/mL in each case. For the same compound, the HC50 at 1 h in series [4] was greater than 200 µM.
On to `CN[C@H](CC(C)C)C(=O)N[C@H]1C(=O)N[C@@H](CC(N)=O)C(=O)N[C@H]2C(=O)N[C@H]3C(=O)N[C@H](C(=O)N[C@H](C(=O)O)c4cc(O)cc(O)c4-c4cc3ccc4O)[C@H](O)c3ccc(c(Cl)c3)Oc3cc2cc(c3O[C@@H]2O[C@H](CO)[C@@H](O)[C@H](O)[C@H]2O[C@H]2C[C@](C)(N)[C@H](O)[C@H](C)O2)Oc2ccc(cc2Cl)[C@H]1O` [VANCOMYCIN], for which the MIC in series [9] worked out at 6.25 µg/mL (≈ 4.31 µM); in series [13] it was 0.78 µg/mL (≈ 0.538 µM); in series [14], 0.39 µg/mL (≈ 0.269 µM); in [15] it was 0.39 µg/mL (≈ 0.269 µM). Further, the FC in [19], in series [20], in series [21], in series [23] and in [24] was 3 in each case. Moreover, in [22], the Activity entry is on record as “Non-toxic”. The compound also registered an MIC99 in [5] of 0.78 µg/mL (≈ 0.538 µM).
With `COc1c(OCCCCN2CCCC2)cc2oc3cc(OCCCCN4CCCC4)c(CC=C(C)C)c(O)c3c(=O)c2c1CC=C(C)C`, the Selectivity ratio in series [6] and in [7] was 16 in each case. Moreover, the logP in series [1] (read-out: logP) was 6.63. Further, in series [2], the pKa is 11.3. The MIC99 in series [3] and in series [5] was 1.56 µg/mL (≈ 2.36 µM) each time. The HC50 at 1 h in series [4] is 25 µM.
With `COc1c(OCCCCn2cccn2)cc2oc3cc(OCCCCn4cccn4)c(CC=C(C)C)c(O)c3c(=O)c2c1CC=C(C)C`, in series [1], the logP is 9.28. In [2], this compound came in with a pKa of 2.52. In addition, the MIC99 in [3] and in series [5] was greater than 200 µg/mL throughout. The HC50 at 1 h in [4] was greater than 200 µM.
On to `COc1c(OCCCCN2CCCCC2)cc2oc3cc(OCCCCN4CCCCC4)c(CC=C(C)C)c(O)c3c(=O)c2c1CC=C(C)C`, for which the Selectivity ratio was determined as 12.3 in [6] and 24.7 in series [7]. Moreover, in series [1] (read-out: logP), the logP was found to be 6.93. Besides, the pKa in series [2] came to 11.2. In addition, the MIC99 in [3] was 0.78 µg/mL (≈ 1.13 µM); in series [5], 1.56 µg/mL (≈ 2.26 µM). This compound yielded an HC50 at 1 h in [4] of 19.3 µM.
As to `COc1c(O)cc2oc3cc(O)c(CC=C(C)C)c(O)c3c(=O)c2c1CC=C(C)C` [MANGOSTIN], the MIC in series [25] and in series [26] was greater than 200 µg/mL throughout. For the same compound, the Selectivity ratio in series [6] and in [7] was 5.77 throughout. In addition, the logP in [1] (read-out: logP) stood at 6.75. Further, the MIC99 in [3] and in series [5] was 1.56 µg/mL (≈ 3.8 µM) throughout. In series [4], the HC50 at 1 h is 9 µM.
As to `CCN(CC)CCCCCCOc1cc2oc3cc(OCCCCCCN(CC)CC)c(OC)c(CC=C(C)C)c3c(=O)c2c(O)c1CC=C(C)C`, the Selectivity ratio in [6] and in series [7] was 17 each time. In addition, the logP in series [1] (read-out: logP) is 8.39. This compound also yielded a pKa in series [2] of 11. Further, the MIC99 in [3] and in [5] was 1.56 µg/mL (≈ 2.16 µM) in each case. Moreover, the concentration for 50% haemolysis (HC50) at 1 h in series [4] turned out to be 26.5 µM.
On to `COc1c(OCCCCn2cncn2)cc2oc3cc(OCCCCn4cncn4)c(CC=C(C)C)c(O)c3c(=O)c2c1CC=C(C)C`, for which the logP in series [1] stood at 11.08. For the same compound, the pKa in [2] stood at 2.2. Further, the MIC99 in series [3] and in [5] was greater than 200 µg/mL each time. The same compound returned an HC50 at 1 h in series [4] greater than 200 µM.
